Data on 37 variants can be found in the RNAGym collection of RNA variant scans (doi:10.1126/science.aae0568).

B1: tRNA (parent)
chain: GUUCCGUUGGCGUAAUGGUAACGCGUCUCCCUCCUAAGGAGAAGACUGCGGGUUCGAGUCCCGUACGGAACG

This sample holds only a part of the variants without activity.

The variants in this data set derive from B1. Briefly: yeast fitness relative to wild type (ratio to wild type); higher = fitter; tRNA-Arg(CCU), competitive growth, 37 C, YPD. In outline:
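A pool of Saccharomyces cerevisiae strains, each with a tRNA-Arg(CCU) gene variant at the native genomic locus, was competed in YPD at 37°C for 24 hours across six parallel replicates. The variants had been chemically synthesised at a 3% per-site mutation rate over 69 sites, and gene amplicons before and after competition were read by 100-nucleotide paired-end sequencing. Darwinian fitness relative to wild type rested on changes in genotype frequencies. Genotypes required ≥ 100 starting reads, and estimates < 0.5 were set to 0.5.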
Turning to GUUCCGUUGGCGUAAUGGUAACGCGUCUACCUCCUAAGGAGAAGUCUGCGGGUUCGAGUCCCGUACGGAACG [C29A A45U], the yeast fitness was found to be 0.524.
As for GUUCCGUUGGCGUAAUGGUAACGCGUCUACCUCCUAAGGAGAAGGCUGCGGGUUCGAGUCCCGUACGGAACG [C29A A45G], the yeast fitness was 0.578.
For the variant GUUCCGUUGGCGUAAUGGUAACGCGUCUACGUCCUAAGGAGAAGACUGCGGGUUCGAGUACCGUACGGAACG [C29A C31G C60A], the yeast fitness was 0.656.
Consider GUUCCGUUGGCGUAAUGGUAACGCGUCUAGCUCCUAAGGAGAAGACUGCCGGUUCGAGUCCCGUGCGGAACG [C29A C30G G50C A65G], for which the yeast fitness is no more than 0.5.
For GUUCCGUUGGCGUAAUGGUAACGCGUCUAUCUCCUAAGGAGAAGACUGCGGGUUCGAGUCCGGAACGGAACG [C29A C30U C62G U64A], the yeast fitness was found to be 0.553.
Consider GUUCCGUUGGCGUAAUGGUAACGCGUCUACCUCCUAAGGGGAAGACUGCGGGUUUGAGUCCCGUACGGAACG [C29A A40G C55U], for which the yeast fitness was no more than 0.5.
On to GUUCCGUUGGCGUAAUGGUAACGCGUCUAUCUCCUAAGGAGAAGACUGCGGGUUCGAAUCCCGUACGGAACG [C29A C30U G58A], for which the yeast fitness was no more than 0.5.
Consider GUUCCGUUGGCGUAAUGGUAACGCGUCUACGUCCUAAGAAGAAGACUCCGGGUUCGAGUCCCGUACGGAACG [C29A C31G G39A G48C], for which the yeast fitness was no more than 0.5.
As to GUUCCGUUGGCGUAAUGGUAACGCGUCUAACUCCUAAGGAGAAGACUGCAGGUUCGAGUCCCGUACGGACCG [C29A C30A G50A A70C], the yeast fitness is no more than 0.5.
As for GUUCCGUUGGCGUAAUGGUAACGCGUCUACCUCCUAAGGAGAAGAGUGCGGGUUCGAGUCCCGUACGGAACG [C29A C46G], the yeast fitness was 0.634.
The value for GUUCCGUUGGCGUAAUGGUAACGCGUCUACCUCCUAAGGAGGAGACUGCGGGUUCGAGUCCCGUACGGAACG [C29A A42G] was 0.672.
As to GUUCCGUUGGCGUAAUGGUAACGCGUCUACCUCCUAAGGAGCAGACUGCGGGUUCGAGUCCCGUACGGAACG [C29A A42C], the yeast fitness came out at 0.662.
With GUUCCGUUGGCGUAAUGGUAACGCGUCUACGUCCUAAGGAGAAGACUGCGGGUUAGAAUCCCGUACGGAACG [C29A C31G C55A G58A], the yeast fitness worked out at 0.568.
Turning to GUUCCGUUGGCGUAAUGGUAACGCGUCUAGCUCCUAAGGAGAAGACUGCCGGUUCGAGUCCCGUACGGAACG [C29A C30G G50C], the yeast fitness is no more than 0.5.
Regarding GUUCCGUUGGCGUAAUGGUAACGCGUCUAUCUCCUUAGGAGAAGACUGCGGGUUCGAGUCCCGUACGGACCG [C29A C30U A36U A70C], the yeast fitness was no more than 0.5.
As for GUUCCGUUGGCGUAAUGGUAACGCGUCUACCUCCUAAGGAGAAGACUGUGGGUUCGAGUCCUGUACGGAACG [C29A C49U C62U], the yeast fitness was found to be 0.562.
Consider GUUCCGUUGGCGUAAUGGUAACGCGUCUAUCUCCUAAGGAGAAGACUGCGGGUUCGAGUCCCGCACGGAACG [C29A C30U U64C], for which the yeast fitness was no more than 0.5.
The same measure for GUUCCGUUGGCGUAAUGGUAACGCGUCUAUCUCCUAAGGAGAAGACCGCGGGUUCGAGUCCCGCACGGAACG [C29A C30U U47C U64C]: no more than 0.5; for GUUCCGUUGGCGUAAUGGUAACGCGUCUAGCUCCUCAGGAGAACACUGCGCGUUCGAGUCCCGUACGGAACG [C29A C30G A36C G44C G51C]: no more than 0.5.
Regarding GUUCCGUUGGCGUAAUGGUAACGCGUCUACCUCCUAAGGAGAAGACUGCGGGUUGGAGUCCCGUGCGGAACG [C29A C55G A65G], the yeast fitness turned out to be 0.57.
The same measure for GUUCCGUUGGCGUAAUGGUAACGCGUCUACCUCCUAAGGAGAAGACUGCGGGUUCGAGUCCCGUACGGGACG [C29A A69G]: 0.6; for GUUCCGUUGGCGUAAUGGUAACGCGUCUACCUUCUAAGGAGAAGACUGCGGGUUGGAGUCCCGUACGGAACG [C29A C33U C55G]: 0.633.
For GUUCCGUUGGCGUAAUGGUAACGCGUCUACAUCCUAAGGCGAAAACUGCGGGUUCGAGACCCGUACGGAACG [C29A C31A A40C G44A U59A], the yeast fitness was determined as 0.682.
For GUUCCGUUGGCGUAAUGGUAACGCGUCUACCUGCCAAGGAGAAGACUGCGGGUUCGAGUCCCGUAUGGAACG [C29A C33G U35C C66U], the yeast fitness is no more than 0.5.
In the case of GUUCCGUUGGCGUAAUGGUAACGCGUCUACCUUCUAAGGAGAAGACUGCGGGUUCGAGUCCAGUACGGCACG [C29A C33U C62A A69C], the yeast fitness is no more than 0.5.
The value for GUUCCGUUGGCGUAAUGGUAACGCGUCUACUUCCUAAGGUGAAGACUGCGGGUUCGAGUCCCGUACGGAACG [C29A C31U A40U] was no more than 0.5; that for GUUCCGUUGGCGUAAUGGUAACGCGUCUACCUCCUAAGGAGGAGACUGCGGGUUCGAGUCGCGUACGGAACG [C29A A42G C61G] was 0.533; that for GUUCCGUUGGCGUAAUGGUAACGCGUCUACCUGCUAAGGAGAAGACUGCGGGUUCGAGUCUCGUACGGAACG [C29A C33G C61U] was 0.619.
On to GUUCCGUUGGCGUAAUGGUAACGCGUCUACCUCCUAAGGUGAAGCCUGAGGGUUCGGGUCCCGUACGGAACG [C29A A40U A45C C49A A57G], for which the yeast fitness was 0.574.
Regarding GUUCCGUUGGCGUAAUGGUAACGCGUCUACCUCCUAAGGAGAAGCCUGUGGGUUCGAGUCCCGUAUGGAACG [C29A A45C C49U C66U], the yeast fitness is no more than 0.5.
GUUCCGUUGGCGUAAUGGUAACGCGUCUACCUCGUAAGGAGAAGACUGCGGGUUCGCGUCCCGUACGGAACG [C29A C34G A57C]: the yeast fitness was no more than 0.5.
As for GUUCCGUUGGCGUAAUGGUAACGCGUCUACCUCUUAAGGAGAAGACUCCGGGUUCGAGUCCCGUACGGAACG [C29A C34U G48C], the yeast fitness was no more than 0.5.
For the variant GUUCCGUUGGCGUAAUGGUAACGCGUCUACCUCCUAAGGAGAAGACUGCGGGUUCGAGUACCGUAGGGAACG [C29A C60A C66G], the yeast fitness is no more than 0.5.
Consider GUUCCGUUGGCGUAAUGGUAACGCGUCUACGUCCUAAGGAGAAGACUGCGCGUUCGAGUCCGGUACGGAACG [C29A C31G G51C C62G], for which the yeast fitness was no more than 0.5.
The same measure for GUUCCGUUGGCGUAAUGGUAACGCGUCUACCUCCUAAGGAGGAGACUGCGGGUUCGAGUCCCAUACGGAACG [C29A A42G G63A]: no more than 0.5; for GUUCCGUUGGCGUAAUGGUAACGCGUCUACCUCCUAAGGAGAAGACUGGGGGUUCGAGUCCCGUACGGAACG [C29A C49G]: 0.623; for GUUCCGUUGGCGUAAUGGUAACGCGUCUACCUCCUAAGGAGAAGACUGCGGGUUCGAGUCGCGUAUGGUACG [C29A C61G C66U A69U]: no more than 0.5.
